Measurements gathered from unrelated publications.
Compare with care: the assays were run in different laboratories. ≈ marks a conversion by molar mass, not a printed value.

| SMILES | tested on | assay | system | setting | quantity | value |
| --- | --- | --- | --- | --- | --- | --- |
| COC(=O)COc1ccc(NC(=O)C2(c3ccccc3)CC2)cc1 | U-937 | cell growth or viability, ATP luminescence | – | 72 h | GI50 | 4.2 µM |
| Cc1cc(=O)oc2ccc(-c3cc(-c4ccc(Cl)cc4)nc(N)n3)c(O)c12 | KB | cell growth or viability, MTT | – | 128 µg/mL, 72 h | inhibition | 60% |
| CCCCCCCCCCN1CCN(CC(O)(Cn2cncn2)c2ccc(F)cc2F)CC1 (centres unmarked) | Pichia kudriavzevii | microbial growth, broth dilution | ATCC6258 | 48 h | MIC | 1.95 µg/mL (≈ 4.21 µM) |
| COc1ccc(-c2cc(-c3ccc4oc(=O)cc(C)c4c3O)nc(N)n2)cc1 | KB | cell growth or viability, MTT | – | 8 µg/mL, 72 h | inhibition | 0% |
| C[C@@H]1[C@H](O)[C@@H](C)/C=C/C=C/C=C/C=C/C=C/C=C/C=C/[C@H](O[C@@H]2O[C@H](C)[C@@H](O)[C@H](N)[C@@H]2O)C[C@@H]2O[C@](O)(C[C@@H](O)C[C@@H](O)[C@H](O)CC[C@@H](O)C[C@@H](O)CC(=O)O[C@H]1C)C[C@H](O)[C@H]2C(=O)O | Pichia kudriavzevii | microbial growth, broth dilution | ATCC6258 | – | IC50 | 0.6 µg/mL |
| C[C@@H](c1ncncc1F)[C@](O)(Cn1cncn1)c1ccc(F)cc1F | Acanthamoeba quina | parasite growth, resazurin | – | 7 days | IC50 | 24.1 µM |
| COC(=O)COc1ccc(NC(=O)C2(c3ccc(Cl)cc3)CC2)cc1 | U-937 | cell growth or viability, ATP luminescence | – | 72 h | GI50 | 3.9 µM |
| Clc1ccccc1C(c1ccccc1)(c1ccccc1)n1ccnc1 | Fusarium solani | microbial growth, disc diffusion | – | 20000 µg/mL | inhibition zone | 23 mm |
| COC(=O)COc1ccc(NC(=O)C2(c3cccc(C)c3)CC2)cc1 | U-937 | cell growth or viability, ATP luminescence | – | 72 h | GI50 | > 200 µM |
| Cc1cc(=O)oc2ccc(-c3cc(-c4cccc(Cl)c4)nc(N)n3)c(O)c12 | KB | cell growth or viability, MTT | – | 8 µg/mL, 72 h | inhibition | 5% |
| COC(=O)COc1ccc(NC(=O)C2(c3ccc(Cl)c(Cl)c3)CC2)cc1 | U-937 | cell growth or viability, ATP luminescence | – | 72 h | GI50 | 3 µM |
| Cc1cc(=O)oc2ccc(-c3cc(-c4ccc(Br)cc4)nc(N)n3)c(O)c12 | KB | cell growth or viability, MTT | – | 8 µg/mL, 72 h | inhibition | 2% |
| CCCCCCCCCCCCCCN1CCN(CC(O)(Cn2cncn2)c2ccc(F)cc2F)CC1 (centres unmarked) | Pichia kudriavzevii | microbial growth, broth dilution | ATCC6258 | 48 h | MIC | 0.975 µg/mL (≈ 1.88 µM) |
| C[C@@H]1[C@H](O)[C@@H](C)/C=C/C=C/C=C/C=C/C=C/C=C/C=C/[C@H](O[C@@H]2O[C@H](C)[C@@H](O)[C@H](N)[C@@H]2O)C[C@@H]2O[C@](O)(C[C@@H](O)C[C@@H](O)[C@H](O)CC[C@@H](O)C[C@@H](O)CC(=O)O[C@H]1C)C[C@H](O)[C@H]2C(=O)O | Pichia kudriavzevii | microbial growth | ATCC6258 | – | IC50 | 0.56 µM |
